The term inhibition denotes the change of the read-out against control, counted positive when it falls. Usually IC50 stands for the concentration that gives 50% inhibition.

We go through 24 molecules from ChEMBL document CHEMBL2057104, “Identification of myricetin and scutellarein as novel chemical inhibitors of the SARS coronavirus helicase, nsP13” (Bioorg Med Chem Lett, 2012).

Calls of active or inactive are those of the source. The rule behind the calls is not given here. A value given as a limit tells only on which side of the number the result lay.

The subject of series [1] is Severe acute respiratory syndrome-related coronavirus. In words: Inhibition of SARS coronavirus nsP13 ATP hydrolysis activity expressed in Escherichia coli Rosetta assessed as inhibition of inorganic phosphate release at 10 uM by AM/MG-based colometric analysis in the presence of M13 ssDNA.
For series [2], the system named is Hepacivirus hominis. In words: Inhibition of HCV NS3 helicase ATP hydrolysis activity overexpressed in Escherichia coli BL21(DE3) assessed as inhibition of inorganic phosphate release by AM/MG-based colometric analysis in the presence of M13 ssDNA.
Series [3] deals with Severe acute respiratory syndrome-related coronavirus. In words: Inhibition of SARS coronavirus nsP13 helicase activity expressed in Escherichia coli Rosetta assessed inhibition of DNA unwinding activity at 10 uM by FRET assay. The procedure, abridged: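 FRET dsDNA-unwinding assay using fluorescein/TAMRA-labelled duplex. When nsP13 unwinds the duplex, fluorescein emission is unquenched. Compound was added to the unwinding reaction at 10 µM, and fluorescence was read at 535 nm.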

For series [4], the system named is Hepacivirus hominis. In words: Inhibition of HCV NS3 helicase overexpressed in Escherichia coli BL21(DE3) assessed as inhibition of DNA unwinding activity at 10 uM by FRET assay.
Series [5] can be described thus: Inhibition of SARS coronavirus nsP13 ATP hydrolysis activity expressed in Escherichia coli Rosetta assessed as inhibition of inorganic phosphate release by AM/MG-based colometric analysis in the presence of M13 ssDNA. Further details: species or system Severe acute respiratory syndrome-related coronavirus. An outline of the steps: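 ATP hydrolysis was measured colorimetrically as phosphate complex formation with ammonium molybdate/malachite green. Reactions ran with a range of compound concentrations. IC50 was derived from the concentration series.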

In a further series the test system is MCF-10A. Description: Cytotoxicity in human MCF10A cells at 2 uM measured every 24 hrs for 3 days by hemocytometry. The series is classed as cell-based. The settings on record: 72 h. The procedure, abridged: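 MCF10A breast epithelial cells grown at 37°C in 5% CO2 and seeded at 2.0 × 10^5 per well. They were exposed to compound at 2 µM and harvested every 24 h for 3 days. Viable cells were counted by hemacytometer. Results are mean ± standard deviation, n = 6, compared by Student t-test.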

In the case of `C[C@H]1O[C@@H](Oc2c(-c3cc(O)c(O)c(O)c3)oc3cc(O)cc(O)c3c2=O)[C@@H](O)[C@@H](O)[C@@H]1O`, the inhibition in series [1] turned out to be 20%. Also, the inhibition result (in the series on Hepacivirus hominis [2]; in series [3]; in the series on Hepacivirus hominis [4]) was “inactive” each time.

Consider `O=c1cc(-c2ccc(O)cc2)oc2cc(O)c(O)c(O)c12` [SCUTELLAREIN], for which the inhibition in series [1] was above 90%. For the same molecule, the inhibition result (in the series with Hepacivirus hominis [2]; in series [3]; with Hepacivirus hominis [4]) was “inactive” each time. Further, the IC50 in series [5] was found to be 860 nM. Moreover, in the series with MCF-10A, the Activity result is recorded as “Non-toxic”.

`O=c1c(O)c(-c2cc(O)c(O)c(O)c2)oc2cc(O)cc(O)c12` [MYRICETIN]: the inhibition in series [1] was above 90%. Besides, the inhibition entry (with Hepacivirus hominis [2]; in series [3]; with Hepacivirus hominis [4]) was “inactive” throughout. Further, the Activity entry with MCF-10A was “Non-toxic”.

In the case of `O=c1cc(-c2ccc(O)c(-c3c(O)cc(O)c4c(=O)cc(-c5ccc(O)cc5)oc34)c2)oc2cc(O)cc(O)c12`, the inhibition in series [1] was determined as 20%. Further, the inhibition result (in the series with Hepacivirus hominis [2]; in series [3]; in the series on Hepacivirus hominis [4]) was “inactive” throughout.

For `CC1(C)CC[C@]2(C)CC=C3[C@]4(C)CC[C@H]5C(C)(C)[C@@H](O)CC[C@]5(C)[C@H]4CC[C@@]3(C)[C@@H]2C1`, the inhibition in series [1] was 20%. Also, the inhibition result (with Hepacivirus hominis [2]; in series [3]; in the series with Hepacivirus hominis [4]) was “inactive” each time.

For the molecule `O=C1C[C@@H](c2ccc(O)cc2)Oc2cc(O)cc(O)c21`, the inhibition entry (with Hepacivirus hominis [2]; in series [3]; in the series on Hepacivirus hominis [4]) was “inactive” each time.

With `CC(C)=CCc1c(O)cc2oc3cc(O)c(O)c(CC=C(C)C)c3c(=O)c2c1O`, the inhibition entry (with Hepacivirus hominis [2]; in series [3]; in the series with Hepacivirus hominis [4]) was “inactive” in each case.

Take `CC(C)=CCC[C@](C)(O[C@@H]1O[C@H](CO[C@@H]2O[C@H](CO)[C@@H](O)[C@H](O)[C@H]2O)[C@@H](O)[C@H](O)[C@H]1O)[C@H]1CC[C@]2(C)[C@@H]1[C@H](O)C[C@@H]1[C@@]3(C)CC[C@H](O[C@@H]4O[C@H](CO)[C@@H](O)[C@H](O)[C@H]4O)C(C)(C)[C@@H]3CC[C@]12C`: the inhibition entry (with Hepacivirus hominis [2]; in series [3]; in the series on Hepacivirus hominis [4]) was “inactive” in each case.

Regarding `O=c1c(-c2ccc(O[C@@H]3O[C@H](CO)[C@@H](O)[C@H](O)[C@H]3O)cc2)coc2cc(O)cc(O)c12`, the inhibition result (in the series with Hepacivirus hominis [2]; in series [3]; in the series with Hepacivirus hominis [4]) was “inactive” each time.

As for `C=C1CC[C@@H]2[C@](C)(CCC[C@]2(C)C(=O)O)[C@H]1CCc1ccoc1`, the inhibition entry (in the series on Hepacivirus hominis [2]; in series [3]; in the series with Hepacivirus hominis [4]) was “inactive” each time.

For `CC(C)=CCc1c(O)c(CC=C(C)C)c2oc3c(O)cccc3c(=O)c2c1O`, the inhibition result (with Hepacivirus hominis [2]; in series [3]; in the series on Hepacivirus hominis [4]) was “inactive” in each case.

On to `C=C(C)C(C)CC[C@@H](C)[C@H]1CC[C@@]2(C)[C@@H]3CC[C@H]4C(C)(C)C(=O)CC[C@]4(C)C3=CC[C@]12C` (stereo not given in full), for which the inhibition result (in the series with Hepacivirus hominis [2]; in series [3]; in the series with Hepacivirus hominis [4]) was “inactive” in each case.

Regarding `COc1c(O)cc2oc3cc(O)c4c(c3c(=O)c2c1CC=C(C)C)OC(C)(C)CC4`, the inhibition entry (in the series with Hepacivirus hominis [2]; in series [3]; in the series on Hepacivirus hominis [4]) was “inactive” each time.

Consider `O=C(O)[C@H]1O[C@@H](Oc2cc3oc(-c4ccc(O)cc4)cc(=O)c3c(O)c2O)[C@H](O)[C@@H](O)[C@@H]1O`, for which the inhibition entry (in the series on Hepacivirus hominis [2]; in series [3]; in the series with Hepacivirus hominis [4]) was “inactive” throughout.

`COc1ccc([C@@H]2CC(=O)c3c(O)cc(O)cc3O2)cc1O[C@@H]1O[C@H](CO[C@@H]2O[C@@H](C)[C@H](O)[C@@H](O)[C@H]2O)[C@@H](O)[C@H](O)[C@H]1O`: the inhibition entry (in the series with Hepacivirus hominis [2]; in series [3]; in the series on Hepacivirus hominis [4]) was “inactive” in each case.

As for `C/C=C(/C)C(=O)O[C@H]1Cc2c(cc3oc(CO)cc(=O)c3c2O)OC1(C)C`, the inhibition entry (in the series on Hepacivirus hominis [2]; in series [3]; in the series with Hepacivirus hominis [4]) was “inactive” throughout.

On to `COc1c2c(cc3oc(C)cc(=O)c13)OC(C(C)(C)O)C2` (stereo not given), for which the inhibition entry (with Hepacivirus hominis [2]; in series [3]; in the series on Hepacivirus hominis [4]) was “inactive” throughout.

As to `C=C(C)[C@@H]1CC[C@]2(C(=O)O)CC[C@]3(C)[C@H](CC[C@@H]4[C@@]5(C)CC[C@H](O)C(C)(C)[C@@H]5CC[C@]43C)[C@@H]12`, the inhibition entry (in the series on Hepacivirus hominis [2]; in series [3]; in the series on Hepacivirus hominis [4]) was “inactive” in each case.

For `CC[C@H](/C=C/[C@@H](C)[C@H]1CC[C@H]2[C@@H]3CC=C4C[C@@H](O)CC[C@]4(C)[C@H]3CC[C@]12C)C(C)C`, the inhibition result (with Hepacivirus hominis [2]; in series [3]; with Hepacivirus hominis [4]) was “inactive” each time.

`O=c1c(-c2ccc(O)cc2)coc2cc(O[C@@H]3O[C@H](CO)[C@@H](O)[C@H](O)[C@H]3O)ccc12`: the inhibition result (with Hepacivirus hominis [2]; in series [3]; in the series with Hepacivirus hominis [4]) was “inactive” in each case.

As to `C=CCc1cc(OC)c(O)c(OC)c1`, the inhibition result (with Hepacivirus hominis [2]; in series [3]; in the series with Hepacivirus hominis [4]) was “inactive” each time.

On to `CC[C@H](CC[C@@H](C)[C@H]1CC[C@H]2[C@@H]3CC=C4C[C@@H](O[C@@H]5O[C@H](CO)[C@@H](O)[C@H](O)[C@H]5O)CC[C@]4(C)[C@H]3CC[C@]12C)C(C)C`, for which the inhibition result (in the series on Hepacivirus hominis [2]; in series [3]; in the series with Hepacivirus hominis [4]) was “inactive” throughout.

With `O=C(O[C@H]1[C@@H]2C=CO[C@@H](O[C@@H]3O[C@H](CO)[C@@H](O)[C@H](O)[C@H]3O)[C@@H]2[C@@]2(CO)O[C@@H]12)c1ccc(O)c(O)c1`, the inhibition result (in the series with Hepacivirus hominis [2]; in series [3]; in the series with Hepacivirus hominis [4]) was “inactive” each time.

Consider `O=c1c(O)c(-c2ccccc2)oc2cc(O)cc(O)c12`, for which the inhibition entry (in the series with Hepacivirus hominis [2]; in series [3]; in the series with Hepacivirus hominis [4]) was “inactive” throughout.
